Assay results of several laboratories.
Protocols differ between the studies behind these lines.
Matrix: plasma

CCCCC1=NC2(CCCC2)C(=O)N1Cc1ccc(-c2ccccc2S(=O)(=O)Nc2noc(C)c2C)c(COCC)c1
AUC(0-t) (human; oral, 200 mg, single dose, fed, healthy volunteers, tablet): 50.5 µg·h/mL

COc1cc(N2CCC(N3CCN(C)CC3)CC2)ccc1Nc1ncnc(Nc2ccccc2S(=O)(=O)C(C)C)n1
AUC(0-t) (human; oral, 325 mg, multiple doses, patients): 23.1 µg·h/mL

NS(=O)(=O)c1ccc(NC(=O)Nc2ccc(F)cc2)cc1
AUC(0-t) (human; oral, 1000 mg, multiple doses, once daily): 70.7 µg·h/mL

COC(=O)N[C@@H](C)CNc1nccc(-c2cn(C(C)C)nc2-c2cc(Cl)cc(NS(C)(=O)=O)c2F)n1
AUC(0-t) (human; oral, 50 mg, single dose): 1.9 µg·h/mL

O=C(/C=C/c1cccc(S(=O)(=O)Nc2ccccc2)c1)NO
AUC(0-t) (human; intravenous, 2000 mg/m², patients): 85.2 µg·h/mL

Cc1nc(NC(=O)N2CCC[C@H]2C(N)=O)sc1-c1ccnc(C(C)(C)C(F)(F)F)c1
AUC(0-t) (human; oral, 350 mg, patients): 27.6 µg·h/mL

CO[C@@H]1[C@H](OC(=O)N2CC(CCN3CCOCC3)C2)CC[C@]2(CO2)[C@H]1[C@@]1(C)O[C@@H]1CC=C(C)C
AUC(0-t) (human; subcutaneous, 0.6 mg, single dose, healthy volunteers): 0.00121 µg·h/mL

O=C(O)C[C@H](O)C[C@H](O)/C=C/c1c(C2CC2)nc2ccccc2c1-c1ccc(F)cc1
AUC(0-t) (human; oral, 2 mg, single dose, fed, healthy volunteers, tablet): 0.292 µg·h/mL

Oc1cc(O)c2c(c1)O[C@@H](c1ccc(O)c(O)c1)[C@@H](O)C2
AUC(0-t) (human; oral, 100 mg, single dose): 0.0142 µg·h/mL

COc1cc2c(cc1OC)CN(CCc1ccc(NC(=O)c3cc(OC)c(OC)cc3NC(=O)c3cnc4ccccc4c3)cc1)CC2
AUC(0-t) (human; intravenous, 1 mg/kg, patients): 5.4 µM·h

C#Cc1cccc(Nc2ncnc3cc(OCCOC)c(OCCOC)cc23)c1
AUC(0-t) (human; oral, 50 mg, patients): 12.5 µM·h

CNCC[C@H](Oc1cccc2ccccc12)c1cccs1
AUC(0-t) (female human; oral, 30 mg, multiple doses, once daily): 0.135 µg·h/mL

OC[C@H]1O[C@@H](c2ccc(Cl)c(Cc3ccc(O[C@H]4CCOC4)cc3)c2)[C@H](O)[C@@H](O)[C@@H]1O
AUC(0-t) (human; oral, 2.5 mg, single dose): 0.402 µM·h

CC[C@H](C)C(=O)O[C@H]1C[C@H](O)C=C2C=C[C@H](C)[C@H](CC[C@@H](O)C[C@@H](O)CC(=O)O)[C@H]21
AUC(0-t) (human; oral, 20 mg): 0.0467 µg·h/mL

C[C@@H](Oc1ccc(S(C)(=O)=O)cc1C(=O)N1C[C@@H]2C[C@]2(c2cc(C(F)(F)F)on2)C1)C(F)(F)F
AUC(0-t) (human; oral, 25 mg, fasted, tablet): 8.7 µM·h

CC(C)(O)c1ccccc1-c1ccc2[nH]c(/C=C/c3ccc(C(F)(F)F)cc3)nc2c1
AUC(0-t) (male human; oral, 225 mg, single dose, fasted): 5.75 µg·h/mL

CO[C@H]1CC[C@H](N2C(=O)CNc3ncc(-c4ccc(C(C)(C)O)nc4)nc32)CC1
AUC(0-t) (human; oral, 30 mg, multiple doses, patients): 1.44 µg·h/mL

FC(F)(F)c1ccc(CNc2ccc(Cc3c[nH]c4ncc(Cl)cc34)cn2)cn1
AUC(0-t) (human; oral, 1600 mg, multiple doses, patients): 28.7 µg·h/mL

Nc1cc(C(F)(F)F)c(-c2cc(N3CCOCC3)nc(N3CCOCC3)n2)cn1
AUC(0-t) (human; oral, 100 mg/day, patients): 8.8 µg·h/mL

COCCOc1cnc2ccn([C@H](C)c3nnc4c(F)cc(-c5cnn(C)c5)cn34)c(=O)c2c1
AUC(0-t) (human; oral, 150 mg, multiple doses, once daily, patients): 31.9 µg·h/mL

C[C@@]1(c2cc(NC(=O)c3ccc(C#N)cn3)ccc2F)C=CSC(N)=N1
AUC(0-t) (human; oral, 30 mg, single dose): 2.51 µg·h/mL

C[C@@H](Nc1cc(F)cc(F)c1)c1cc(C(=O)N(C)C)cc2c(=O)cc(N3CCOCC3)oc12
AUC(0-t) (human; oral, 30 mg, single dose, patients): 0.599 µg·h/mL

CC(C)n1cc(C#N)c2cc(-n3cc(C(=O)O)cn3)ccc21
AUC(0-t) (human; oral, 400 mg, single dose, fasted, healthy volunteers): 91.5 µg·h/mL

CNC(=O)c1ccccc1Sc1ccc2c(/C=C/c3ccccn3)n[nH]c2c1
AUC(0-t) (human; oral, 5 mg, single dose, fasted, healthy volunteers): 0.194 µg·h/mL

COc1ccc([C@@H]2CN(C(=O)[C@@H](O)CO)C[C@@]2(C)[C@@H](C)O)cc1OC1CN(c2ccc(C)cn2)C1
AUC(0-t) (human; oral, 0.1 mg, single dose, healthy volunteers): 0.0527 µg·h/mL

COc1ccc(-n2nc(C(N)=O)c3c2C(=O)N(c2ccc(N4CCCCC4=O)cc2)CC3)cc1
AUC(0-t) (male human; oral, 2.5 mg, single dose): 0.43 µg·h/mL

CCNCCCNC/C=C\CNCCCNCC
AUC(0-t) (human; intravenous, 100 mg, patients, infusion): 0.304 µg·h/mL

COc1ccc(-n2nc(C(N)=O)c3c2C(=O)N(c2ccc(N4CCCCC4=O)cc2)CC3)cc1
AUC(0-t) (human; oral, 10 mg, single dose, healthy volunteers): 2.48 µg·h/mL
